Experimental data: ChEMBL document CHEMBL4321800, “Synthesis, Identification, and Structure-Activity Relationship Analysis of GATA4 and NKX2-5 Protein-Protein Interaction Modulators” (J Med Chem, 2019)
Active and inactive are the calls of the source. The rule behind the calls is not given here.

Key:
Format in all cases: cell-based
COS-1 [1] = test: Cytotoxicity against Chlorocebus aethiops COS1 cells assessed as reduction in cell viability at 10 uM after 24 hrs by MTT assay relative to control; settings: cos-1, 24 h
How it was run: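 COS-1 cells plated 10 000/well, exposed next day for 24 h (range 1–30 μM). Incubated with 0.5 mg/mL MTT for 2 h at 37 °C, formazan dissolved in DMSO, A550 minus A650 background. Means of 2–3 independent experiments with triplicate wells, % of vehicle-treated cells; toxic if viability fell >10% at 10 μM.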

[2] = target: T1, GATA4/NKX2-5 (Mus musculus) (UniProt Q08369+P42582); test: Modulation of mouse GATA4/mouse NKX2-5 protein-protein interaction expressed in Chlorocebus aethiops COS1 cells harboring 3xHA reporter gene assessed as transcriptional synergy at 10 uM after 24 hrs by luciferase reporter gene assay relative to control
How it was run: (§1)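 COS-1 cells seeded 14 000/well, grown overnight, then transfected for 6 h in serum- and antibiotic-free medium with pGL3-3xHA reporter (three NKX2-5 sites, 100 ng/well) plus pMT2-GATA4 and pMT2-NKX2-5 (total 50 ng/well), Fugene 6 at 1:3 DNA/reagent. Compound or 0.1% DMSO vehicle for 24 h, then luminescence read. Triplicates, Grubbs outliers removed, expressed as % of control.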

COS-1 [3] = test: Induction of necrosis in Chlorocebus aethiops COS1 cells assessed as LDH release at 1 to 30 uM after 24 hrs by LDH assay relative to control; settings: cos-1, 24 h
How it was run: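 COS-1 cells in DMEM with 10% FBS at 37 °C, 5% CO₂, plated 10 000/well and exposed next day to 1–30 μM for 24 h. Medium samples mixed with NAD, iodonitrotetrazolium, lactate and phenazine methosulfate in 0.2 M Tris-HCl pH 8.2, 30 min at room temperature. Stopped with acetic acid, A490 read and normalized to maximal and spontaneous release.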

[4] = target: T1, GATA4/NKX2-5 (Mus musculus); test: Inhibition of mouse GATA4/mouse NKX2-5 protein-protein interaction expressed in Chlorocebus aethiops COS1 cells harboring 3xHA reporter gene assessed as transcriptional synergy at 10 uM after 24 hrs by luciferase reporter gene assay relative to control; set-up: scale not given: the % may be the effect or the level left; how it was run: as §1
[5] = target: Transcription factor GATA-4 (Mus musculus) (UniProt Q08369); test: Modulation of mouse GATA4 expressed in Chlorocebus aethiops COS1 cells harboring NP-112 reporter gene assessed as BNP promoter-driven transcriptional activity at 10 uM after 24 hrs by luciferase reporter gene assay relative to control
How it was run: (§2)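 GATA reporter assay: COS-1 cells (14 000/well, overnight) transfected 6 h serum/antibiotic-free with NP-112 reporter (tandem GATA sites plus rat BNP minimal promoter, 100 ng/well) and pMT2-GATA4 (25 ng/well), Fugene 6 1:3. Treated 24 h with compound or 0.1% DMSO. Luminescence read; triplicates, Grubbs outliers removed, % of control.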

COS-1 [6] = test: Cytotoxicity against Chlorocebus aethiops COS1 cells assessed as reduction in cell viability at 10 uM after 24 hrs by CellTiter-Glo Luminescent Cell Viability assay relative to control; settings: cos-1, 24 h
How it was run: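 Intracellular ATP read-out (CellTiter-Glo) in COS-1 cells plated and treated as for MTT, 24 h exposure, doxorubicin as positive control. Plates equilibrated 30 min at room temperature, washed with PBS, reagent added, mixed 2 min, 15 min at room temperature, then luminescence. Mean + SEM of three independent experiments, % of vehicle-treated cells.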

[7] = target: Homeobox protein Nkx-2.5 (Mus musculus) (UniProt P42582); test: Inhibition of mouse NKX2-5 expressed in Chlorocebus aethiops COS1 cells harboring 3xHA reporter gene assessed as protein-induced transcriptional activity at 10 uM after 24 hrs by luciferase reporter gene assay relative to control; set-up: scale not given: the % may be the effect or the level left
How it was run: (§3)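 COS-1 cells seeded 14 000/well and grown overnight. Transfection for 6 h in serum- and antibiotic-free medium with pGL3-3xHA reporter (100 ng/well) and pMT2-NKX2-5 (25 ng/well), Fugene 6 1:3. Compound or 0.1% DMSO vehicle for 24 h, then luciferase luminescence. Triplicate wells with Grubbs outlier removal, % of control.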

[8] = target: Homeobox protein Nkx-2.5 (Mus musculus) (UniProt P42582); test: Modulation of mouse NKX2-5 expressed in Chlorocebus aethiops COS1 cells harboring 3xHA reporter gene assessed as protein-induced transcriptional activity at 10 uM after 24 hrs by luciferase reporter gene assay relative to control; how it was run: as §3
[9] = target: T2, GATA4/NKX2-5 (Rattus norvegicus) (UniProt P46152+O35767); test: (§4) Modulation of GATA4/NKX2-5 protein-protein interaction in neonatal Wistar rat cardiomyocytes harboring -534/+4 bp rat BNP proximal promoter assessed as increase in BNP-promoter driven activity at 10 to 30 preincubated for 1 hr followed by hypertrophic agonist endothelin-1 and measured after 24 hrs by luminescence method
How it was run: (§5)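 Neonatal ventricular myocytes from 2–3-day-old Wistar rats, 50 000/well, cultured 18–20 h in DMEM/F12 with 10% FBS. Transfected 24 h in serum-free CSFM with pGL3-BNP (−534/+4 promoter, 100 ng/well), Fugene 6 1:3. Compound or 0.1% DMSO added in CSFM, endothelin-1 1 h later, luminescence after 24 h. Mean + SD, n = 3; ANOVA with Tukey or Games–Howell.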

[10] = target: Transcription factor GATA-4 (Mus musculus) (UniProt Q08369); test: Inhibition of mouse GATA4 expressed in Chlorocebus aethiops COS1 cells harboring NP-112 reporter gene assessed as BNP promoter-driven transcriptional activity at 10 uM after 24 hrs by luciferase reporter gene assay relative to control; set-up: scale not given: the % may be the effect or the level left; how it was run: as §2
[11] = target: Transcription factor GATA-4 (Mus musculus) (UniProt Q08369); test: Enhancement of mouse GATA4 expressed in Chlorocebus aethiops COS1 cells harboring NP-112 reporter gene assessed as BNP promoter-driven transcriptional activity at 10 uM after 24 hrs by luciferase reporter gene assay relative to control; how it was run: as §2
[12] = target: T1, GATA4/NKX2-5 (Mus musculus); test: Enhancement of mouse GATA4/mouse NKX2-5 protein-protein interaction expressed in Chlorocebus aethiops COS1 cells harboring 3xHA reporter gene assessed as transcriptional synergy at 10 uM after 24 hrs by luciferase reporter gene assay relative to control; how it was run: as §1
[13] = target: Homeobox protein Nkx-2.5 (Mus musculus) (UniProt P42582); test: Enhancement of mouse NKX2-5 expressed in Chlorocebus aethiops COS1 cells harboring 3xHA reporter gene assessed as protein-induced transcriptional activity at 10 uM after 24 hrs by luciferase reporter gene assay relative to control; how it was run: as §3
[14] = target: T2, GATA4/NKX2-5 (Rattus norvegicus); test: as §4, with “reduction” for “increase”, “hypertrophic response” for “BNP-promoter driven activity”, “at” for “at 10 to”; how it was run: as §5
[15] = target: T2, GATA4/NKX2-5 (Rattus norvegicus); test: as §4, with “reduction” for “increase”; how it was run: as §5

Sequence of Homeobox protein Nkx-2.5 (Mus musculus) (P42582 whole entry): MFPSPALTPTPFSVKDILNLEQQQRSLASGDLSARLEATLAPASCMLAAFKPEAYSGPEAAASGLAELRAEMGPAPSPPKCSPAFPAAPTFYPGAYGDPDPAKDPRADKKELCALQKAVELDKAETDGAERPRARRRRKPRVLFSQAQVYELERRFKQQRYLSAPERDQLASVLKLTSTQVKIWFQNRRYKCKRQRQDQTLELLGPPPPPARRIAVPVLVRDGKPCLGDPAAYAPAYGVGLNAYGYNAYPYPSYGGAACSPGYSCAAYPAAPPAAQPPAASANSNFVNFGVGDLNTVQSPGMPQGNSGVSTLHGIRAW
Sequence of Transcription factor GATA-4 (Mus musculus) (Q08369 whole entry): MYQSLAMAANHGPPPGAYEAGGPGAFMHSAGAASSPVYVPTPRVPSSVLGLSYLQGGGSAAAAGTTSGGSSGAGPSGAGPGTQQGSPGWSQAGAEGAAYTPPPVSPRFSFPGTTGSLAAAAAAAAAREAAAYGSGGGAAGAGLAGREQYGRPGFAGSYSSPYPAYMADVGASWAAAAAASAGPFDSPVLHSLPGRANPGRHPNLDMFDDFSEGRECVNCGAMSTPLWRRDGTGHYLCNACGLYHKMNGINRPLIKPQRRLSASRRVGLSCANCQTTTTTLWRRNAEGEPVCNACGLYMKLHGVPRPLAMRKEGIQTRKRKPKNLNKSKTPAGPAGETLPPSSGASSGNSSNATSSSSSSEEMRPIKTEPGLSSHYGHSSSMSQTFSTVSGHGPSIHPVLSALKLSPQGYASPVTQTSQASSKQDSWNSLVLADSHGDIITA

Compound	Activity [2] [%]	Activity [4] [%]	Activity [5] [%]	Activity [7] [%]	Activity [10] [%]	Activity (COS-1 [1])	Activity (COS-1 [3]) [%]	Activity (COS-1 [6])	also measured
CCN(CC)c1ccc(NC(=O)c2c(-c3cccc([N+](=O)[O-])c3)noc2C)cc1	65	–	–	–	–	Non-Toxic	< 8	–	–
CCN(CC)c1ccc(NC(=O)c2csc(C)c2-c2ccccc2)cc1	33	–	58	–	–	Non-Toxic	< 8	–	Activity [8]: 39%
CCN(CC)c1ccc(NC(=O)c2c(C)noc2-c2ccccc2)cc1	–	29	–	29	–	> 10%	< 8	–	–
Cc1onc(-c2ccccc2)c1COc1ccc(C(=O)OCCC#N)cc1	–	26	–	29	41	> 10%	< 8	> 10%	–
CC(=O)N(Cc1ccc(N(C)C)cc1)c1c(-c2ccccc2)noc1C	–	28	–	–	47	> 10%	< 8	–	–
CCN(c1ccc(NC(=O)c2c(C)noc2-c2ccccc2)cc1)C(C)C	–	25	–	31	41	> 10%	< 8	–	–
CC(=O)COC(=O)c1ccc(OCc2c(-c3ccccc3)noc2C)cc1	37	–	–	–	44	> 10%	< 8	–	Activity [8]: 41%
Cc1onc(-c2ccccc2)c1C(=O)N(C1=NC(C)CS1)c1ccc(Cl)cc1 (stereo not drawn)	–	–	–	–	–	–	< 8	Non-Toxic	Activity [11]: 220%; Activity [12]: 170%; Activity [13]: 110%; Activity [9]: Active
CCN(CC)c1ccc(NC(=O)c2c(-c3ccccc3)noc2C)cc1	50	–	62	–	–	–	< 8	> 10%	Activity [8]: 49%
CCN(c1ccc(NC(=O)c2cnsc2)cc1)C(C)C	–	12	–	11	20	–	–	–	Activity [14]: Active; Activity [15]: Active
COc1ccc(-c2cc(NC(=O)c3ccc(C(C)(C)C)cc3)n[nH]2)cc1	–	–	–	–	40	–	< 8	Non-Toxic	–

Further lines, with some results ahead:

Activity [2] [%]	Activity [4] [%]	Activity [5] [%]	Activity [7] [%]	Activity [10] [%]	Compound	Activity (COS-1 [1])	Activity (COS-1 [3]) [%]	Activity (COS-1 [6])	also measured
–	27	48	16	–	CCN(CC)c1ccc(NC(=O)c2cnsc2)cc1	–	< 8	Non-Toxic	–
–	24	68	21	–	CCN(CC)c1ccc(NC(=O)c2c(C)noc2-c2snnc2C)cc1	> 10%	< 8	–	Activity [9]: Active
35	–	49	–	–	CCN(CC)c1ccc(NC(=O)c2cc(C)oc2-c2ccccc2)cc1	> 10%	< 8	–	Activity [8]: 37%
–	22	–	34	43	CCC(=O)N(Cc1ccc(N(CC)CC)cc1)c1c(-c2ccccc2)noc1C	> 10%	< 8	> 10%	–
